# Results of several laboratories.
# Each line is one published result; the experiments were not run side by side.
# Target: Aurora kinase B (AURKB, Homo sapiens, UniProt Q96GD4)
# Effect on: enzyme activity
SMILES,action,method,tested at,remaining activity [%]
O=c1cc(-c2cccc3c2Sc2ccccc2S3)oc(N2CCOCC2)c1,inhibitor,,0.5 µM,95.8
CN1CCc2cc(Nc3ncc(C4CC4)c(NCCCNC(=O)C4CCC4)n3)ccc2C1,inhibitor,radiometric,1 µM,8
CS(=O)(=O)CCNCc1ccc(-c2ccc3ncnc(Nc4ccc(OCc5cccc(F)c5)c(Cl)c4)c3c2)o1,,,0.5 µM,98.4
Cc1nn(CC(F)(F)F)cc1Nc1ncc(Br)c(NCc2ccc(S(N)(=O)=O)cc2)n1,inhibitor,radiometric,1 µM,87
O=C(Nc1cnn(-c2csc(C(=O)NC3COC3)c2)c1)Nc1c(F)cccc1Cl,inhibitor,,5 µM,69.8
COc1cc(Nc2cnc(C#N)c(O[C@H](C)CN(C)C)n2)ncc1-c1cnn(C)c1,inhibitor,radiometric,10 µM,53
Nc1nc(NC2CCCCC2)sc1C(=O)c1ccccc1,inhibitor,,10 µM,75
CCN(CC)c1ccc(C2=NNC(=O)CC2C)cc1[N+](=O)[O-] (stereo not shown),inhibitor,,10 µM,118
COc1cc(Cl)c(C(=O)N[C@@H](CN[C@H]2CC[C@@H](N)CC2)Cc2ccc(C#N)cc2)cc1-c1ccc(CN[C@H](C)c2ccc(C)cc2)o1,inhibitor,,1 µM,96
COc1cc2ncnc(Nc3ccc(F)c(Cl)c3)c2cc1OCCCN1CCOCC1,,,0.5 µM,106
CC(C)(O)[C@H]1CC[C@H](Nc2ccc3ncc(-c4cccc(C(F)(F)F)c4)n3n2)CC1,inhibitor,,1 µM,82.1
FC(F)c1nc2ccccc2n1-c1nc(N2CCOCC2)nc(N2CCOCC2)n1,inhibitor,,10 µM,94
O=C(NCCCNc1nc(Nc2cccc(NC(=O)N3CCCC3)c2)ncc1Br)C1CCC1,inhibitor,radiometric,1 µM,5
Nc1nc(Nc2ccccc2)sc1C(=O)c1c(F)cccc1F,inhibitor,,10 µM,24
Cc1nn(CC(F)(F)F)cc1Nc1ncc(Br)c(NCCCNC(=O)C2CCC2)n1,inhibitor,radiometric,1 µM,38
O=C(Nc1cnn(-c2csc(C(=O)NC3COC3)c2)c1)Nc1ccccc1Cl,inhibitor,,5 µM,93
CC(C)(C)c1nc(-c2cccc(NS(=O)(=O)c3c(F)cccc3F)c2F)c(-c2ccnc(N)n2)s1,inhibitor,radiometric,1 µM,81
Cc1nn(CC(F)(F)F)cc1Nc1ncc(C2CC2)c(NCc2ccc(S(N)(=O)=O)cc2)n1,inhibitor,radiometric,1 µM,102
O=C1Nc2ccc(Cl)cc2C1=Cc1cc(Cl)c(O)c(Cl)c1,,,0.5 µM,9.19
